Activity calls are given as the source filed them. No cut-off for these calls is given here.

For data set [1], the system named is BT-474. The data set is described as follows: Cytotoxicity against human BT474 cells assessed as decrease in cell viability after 48 hrs by MTS assay. Format: functional. As to conditions: BT-474, 48 h. A digest of the protocol: (§1)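 Cells grown at 37 °C, 5% CO2, with 10% FBS and penicillin/streptomycin: MDA-MB-231, JIMT1 and DU145 in DMEM, PC3 in F12K, BT474 in Hybricare, MiaPaCa2 in DMEM plus 2.5% horse serum. Cells (7500–9000/well) were plated for 24 h, then exposed to 0–20 µM for 48 h. MTS was added for 1–4 h and OD490 read, blank-subtracted, relative to vehicle. CC50 was read from plots; mean ± SD, six independent determinations.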
On the technique in general: Tetrazolium assays rely on reduction of a dye to a coloured formazan, in cell work by metabolically active cells.

In data set [2] the test system is JIMT-1. The data set is described as follows: Cytotoxicity against human JIMT1 cells assessed as decrease in cell viability after 48 hrs by MTS assay. As to conditions: JIMT-1, 48 h. Format: functional. A digest of the protocol:
as §1

For data set [3], the system named is MDA-MB-231. The data set is described as follows: Cytotoxicity against human MDA-MB-231 cells assessed as decrease in cell viability after 48 hrs by MTS assay. Format: functional. As to conditions: MDA-MB-231, 48 h. A digest of the protocol: as §1
For data set [4], the system named is DU-145. The data set is described as follows: Cytotoxicity against human DU145 cells assessed as decrease in cell viability after 48 hrs by MTS assay. As to conditions: DU-145, 48 h. In kind it is functional. A digest of the protocol: as §1
The test system of data set [5] is PC-3. The data set is described as follows: Cytotoxicity against human PC3 cells assessed as decrease in cell viability after 48 hrs by MTS assay. In kind it is functional. The following applies: PC-3, 48 h. The procedure, abridged:
as §1

For data set [6], the system named is MIA PaCa-2. Kind of data set: Cytotoxicity against human MIAPaCa2 cells assessed as decrease in cell viability after 48 hrs by MTS assay. In kind it is functional. As to conditions: MIA PaCa-2, 48 h. The procedure, abridged:
as §1

The subject of data set [7] is BT-474. Kind of data set: Induction of disintegration of human BT474 cancer stem cell spheroids at 20 uM after 3 days by microscopic method. Format: functional, cell-based. The procedure, abridged:
(§2)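 BT474 stem-cell spheroids (ALDH1-sorted, formed over 6 days in Mammocult on ultra-low adhesion plates) exposed to 0, 7.5 or 20 µM for 3 days. Integrity was judged by light microscopy at ×10 against untreated spheroid wells.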

Data set [8] relates to BT-474. The data set is described as follows: Cytotoxicity against human BT474 cancer stem cell spheroids assessed as cell viability at 20 uM after 3 days by MTS assay relative to control. The following applies: BT-474, 72 h.
Data set [9] relates to BT-474. The data set is described as follows: Induction of disintegration of human BT474 cancer stem cell spheroids at 7.5 uM after 3 days by microscopic method. In kind it is functional, cell-based. A digest of the protocol:
as §2

Data set [10] deals with BT-474. Kind of data set: Cytotoxicity against human BT474 cancer stem cell spheroids assessed as decrease in cell viability at 2 to 10 uM after 3 days by MTS assay.
Data set [11] deals with BT-474. Kind of data set: Cytotoxicity against human BT474 cancer stem cell spheroids assessed as decrease in cell viability up to 20 uM after 3 days by MTS assay.
For data set [12], the system named is JIMT-1. Kind of data set: Cytotoxicity against human JIMT1 cells assessed as decrease in cell viability at 2 to 8 uM in presence of pan-caspase inhibitor Q-VD-OPh after 48 hrs by MTS assay. Format: functional, cell-based. A digest of the protocol:
(§3)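 DU145 or JIMT1 cells seeded for 24 h, then given 40 µM pan-caspase inhibitor along with varying compound concentrations. Incubation continued 48 h, then MTS (20% v/v) for 1–4 h, OD490 read. Values are blank-subtracted and relative to vehicle controls; mean ± SD.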

Data set [13] concerns DU-145. Kind of data set: Cytotoxicity against human DU145 cells assessed as decrease in cell viability at 2 to 8 uM in presence of pan-caspase inhibitor Q-VD-OPh after 48 hrs by MTS assay. Format: functional, cell-based. The procedure, abridged:
as §3

Data set [14] is described as follows: Chemical stability of compound in aqueous DMSO solution at pH 2 to 3 at 30 uM after 1 week. In kind it is physicochemical. The following applies: buffer, pH 2, 168 h. The procedure, abridged: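 Tested as the TFA salt at 30 µM in aqueous DMSO, pH 2-3, and held for at least one week.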

Usually CC50 stands for the concentration that lowers cell viability or growth by half. With `O=C(O)CCCc1ccc(N(CCCl)CCCl)cc1` [CHLORAMBUCIL], the CC50 in [1], in data set [2], in [3], in data set [4], in [5] and in data set [6] was > 150 µM in each case.

For orientation: viability means a read-out of living cells in per cent, often relative to untreated cells. As for `CCCCCCCCCCCCCCCCOC[C@H](CO[C@@H]1O[C@H](CN)[C@@H](O)[C@H](O)[C@H]1NCCCCCCCCCCCCN)OC`, the CC50 in [1] worked out at 13.5 µM; in data set [2], 8 µM; in data set [3], 5.5 µM; in data set [4], 7.5 µM; in [5], 8.5 µM; in data set [6] it was 8.5 µM. The result in data set [7] and in data set [9] was Active. For the same compound, the viability at 20 µM in [8] is 0%.

In the case of `CCCCCCCCCCCCCCCCOC[C@H](CO[C@@H]1O[C@H](CO)[C@@H](O)[C@H](O)[C@H]1N)OC`, the CC50 in data set [1] is 8 µM; in data set [2] it was 9 µM; in data set [3] it was 7.1 µM; in data set [4] it was 10 µM; in data set [5], 13.5 µM; in data set [6] it was 9 µM. Moreover, the outcome in data set [10] was Active.

As to `CCCCCCCCCCCCCCN` [TETRADECYLAMINE], the result in [11], in data set [7] and in data set [9] was inactive. The CC50 in data set [2] was determined as 27 µM; in data set [4], 16.5 µM; in [5] it was 24 µM; in [6], 18 µM.

Consider `COc1cccc2c1C(=O)c1c(O)c3c(c(O)c1C2=O)C[C@@](O)(C(=O)CO)C[C@@H]3O[C@H]1C[C@H](N)[C@H](O)[C@H](C)O1`, for which the result in [11] was Active. Further, the outcome in data set [12], in [9] and in data set [13] was inactive.

`CCCCCCCCCCCCCCCCOC[C@H](CO[C@@H]1O[C@H](CNCCCCCCCCCCCCNC(=O)CCCc2ccc(N(CCCl)CCCl)cc2)[C@@H](O)[C@H](O)[C@H]1N)OC.O=C(O)C(F)(F)F.O=C(O)C(F)(F)F`: the CC50 is 13 µM in [1]; 16 µM in data set [2]; 10.5 µM in data set [3]; > 20 µM in data set [4]; > 20 µM in data set [5]; > 20 µM in data set [6]. Also, the Stability entry in data set [14] is “Stable”.

Regarding `CCCCCCCCCCCCCCCCOC[C@H](CO[C@@H]1O[C@H](CNCCCN)[C@@H](O)[C@H](O)[C@H]1N)OC`, the CC50 in data set [1] was > 20 µM; in data set [2] it was 13.5 µM; in data set [3] it was 13.5 µM; in [4], 16.5 µM; in data set [5], 12.5 µM; in [6] it was 18.5 µM. Besides, the result in data set [7] was inactive. In data set [8], the viability at 20 µM was 0%. Further, the result in [9] was Active.

For the compound `NCCCCCCCCCCCCO[C@@H]1O[C@H](CN)[C@@H](O)[C@H](O)[C@H]1N`, the CC50 in data set [1], in data set [2], in data set [3], in data set [4], in [5] and in data set [6] was > 20 µM throughout. Besides, the outcome in data set [11], in [7] and in data set [9] was inactive.

As for `CCCCCCCCCCCCCCCCOC[C@H](CO[C@@H]1O[C@H](CN)[C@@H](O)[C@H](O)[C@H]1NCCCN)OC`, the CC50 in data set [1] was > 20 µM; in data set [2] it was 12.5 µM; in [3] it was 17.5 µM; in data set [4] it was 18.5 µM; in data set [5], 14.5 µM; in data set [6] it was 14.5 µM. Further, the outcome in data set [7] was inactive. In [8], the viability at 20 µM was 0%. For the same compound, the outcome in data set [9] was Active.

`CCCCCCCCCCCCCCCCOC[C@@H](COC1O[C@H](CN)[C@@H](O)[C@H](O)[C@H]1N)OC` (stereo not given in full): the outcome in data set [10] was Active.

In the case of `CC[C@@H](C(=O)[C@@H](C)[C@@H](O)[C@H](C)[C@@H]1O[C@@H]([C@@H](CC)C(=O)O)CC[C@@H]1C)[C@H]1O[C@]2(C=C[C@@H](O)[C@]3(CC[C@@](C)([C@H]4CC[C@](O)(CC)[C@H](C)O4)O3)O2)[C@H](C)C[C@@H]1C`, in data set [7], the outcome was Active. In addition, the result in data set [9] was inactive.

The values are drawn from ChEMBL document CHEMBL4052815, “Amphiphilic Modulation of Glycosylated Antitumor Ether Lipids Results in a Potent Triamino Scaffold against Epithelial Cancer Cell Lines and BT474 Cancer Stem Cells” (J Med Chem, 2017).
